Source: ChEMBL document CHEMBL3808372, “Identification of quinones as novel PIM1 kinase inhibitors” (Bioorg Med Chem Lett, 2016)

Tests used:
[1] = molecular target: Insulin receptor (Homo sapiens) (UniProt P06213); assay: Inhibition of human INSR (997 to 1318 amino acid residues) assessed as enzyme activity at 10 uM by KINOMEScan assay; design: scale not given: the % may be the effect or the level left
In short: (§1)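 Competition binding screen on a 100-kinase KINOMEscan panel, compound tested at a single 10 μM concentration. Primary binding read-out expressed as % Ctrl = (test compound signal − positive control signal)/(negative control signal − positive control signal) × 100, with lower values meaning stronger binding.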

[2] = molecular target: Tyrosine-protein kinase JAK2 (Homo sapiens) (UniProt O60674); assay: Inhibition of human JAK2 JH1 catalytic domain (829 to 1132 amino acid residues) assessed as enzyme activity at 10 uM by KINOMEScan assay; design: scale not given: the % may be the effect or the level left; in short: as §1
[3] = molecular target: RAC-beta serine/threonine-protein kinase (Homo sapiens) (UniProt P31751); assay: Inhibition of human Akt2 expressed in bacterial system assessed as enzyme activity at 10 uM by KINOMEScan assay; design: scale not given: the % may be the effect or the level left
In short: (§2)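 Commercial KINOMEscan binding panel of 100 kinases, test compound at 10 μM. Results are primary-screen binding interactions expressed as % Ctrl = (test compound signal − positive control signal)/(negative control signal − positive control signal) × 100. Lower % Ctrl means stronger binding.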

[4] = molecular target: Serine/threonine-protein kinase PLK1 (Homo sapiens) (UniProt P53350); assay: Inhibition of human PLK1 (33 to 325 amino acid residues) assessed as enzyme activity at 10 uM by KINOMEScan assay; design: scale not given: the % may be the effect or the level left
In short: (§3)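 Single-concentration competition binding screen (KINOMEscan) across a 100-kinase panel at 10 μM. Primary binding read-out is reported as % of control: (test signal − positive-control signal)/(negative-control signal − positive-control signal) × 100. Lower values indicate stronger binding.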

[5] = molecular target: ALK tyrosine kinase receptor (Homo sapiens) (UniProt Q9UM73); assay: Inhibition of human ALK (1088 to 1409 amino acid residues) assessed as enzyme activity at 10 uM by KINOMEScan assay; design: scale not given: the % may be the effect or the level left; in short: as §2
[6] = Cytotoxicity against human DU145 cells assessed as cell growth inhibition after 72 hrs by Alamar blue assay; format: functional, cell-based; details: DU-145, 72 h
[7] = molecular target: Serine/threonine-protein kinase Chk1 (Homo sapiens) (UniProt O14757); assay: Inhibition of human CHEK1 (1 to 289 amino acid residues) assessed as enzyme activity at 10 uM by KINOMEScan assay expressed in bacterial system assessed as enzyme activity at 10 uM by KINOMEScan assay; design: scale not given: the % may be the effect or the level left; in short: as §1
[8] = molecular target: Serine/threonine-protein kinase STK11 (Homo sapiens) (UniProt Q15831); assay: Inhibition of full length human LKB1 expressed in bacterial system assessed as enzyme activity at 10 uM by KINOMEScan assay; design: scale not given: the % may be the effect or the level left; in short: as §2
[9] = molecular target: Mitogen-activated protein kinase 3 (Homo sapiens) (UniProt P27361); assay: Inhibition of full length human ERK1 expressed in bacterial system assessed as enzyme activity at 10 uM by KINOMEScan assay; design: scale not given: the % may be the effect or the level left; in short: as §2
[10] = molecular target: Focal adhesion kinase 1 (Homo sapiens) (UniProt Q05397); assay: Inhibition of human FAK (402 to 696 amino acid residues) assessed as enzyme activity at 10 uM by KINOMEScan assay expressed in bacterial system assessed as enzyme activity at 10 uM by KINOMEScan assay; design: scale not given: the % may be the effect or the level left; in short: as §1
[11] = molecular target: Serine/threonine-protein kinase DCLK1 (Homo sapiens) (UniProt O15075); assay: Inhibition of human DCAMKL1 (270 to 662 amino acid residues) assessed as enzyme activity at 10 uM by KINOMEScan assay; design: scale not given: the % may be the effect or the level left; in short: as §1
[12] = molecular target: Receptor tyrosine-protein kinase erbB-2 (Homo sapiens) (UniProt P04626); assay: Inhibition of human ERBB2 (646 to 1225 amino acid residues) assessed as enzyme activity at 10 uM by KINOMEScan assay; design: scale not given: the % may be the effect or the level left; in short: as §1
[13] = molecular target: Aurora kinase B (Homo sapiens) (UniProt Q96GD4); assay: Inhibition of human AURKB (25 to 303 amino acid residues) assessed as enzyme activity at 10 uM by KINOMEScan assay; design: scale not given: the % may be the effect or the level left; in short: as §1
[14] = molecular target: Cyclin-dependent kinase 16 (Homo sapiens) (UniProt Q00536); assay: Inhibition of human PCTK1 (160 to 474 amino acid residues) assessed as enzyme activity at 10 uM by KINOMEScan assay; design: scale not given: the % may be the effect or the level left; in short: as §2
[15] = molecular target: Cyclin-dependent kinase 2 (Homo sapiens) (UniProt P24941); assay: Inhibition of full length human CDK2 expressed in bacterial system assessed as enzyme activity at 10 uM by KINOMEScan assay; design: scale not given: the % may be the effect or the level left; in short: as §1
[16] = test system: Serine/threonine-protein kinase B-raf (Homo sapiens), P15056 [V600E]; assay: Inhibition of human BRAF V600E mutant (429 to 741 amino acid residues) assessed as enzyme activity at 10 uM by KINOMEScan assay; design: scale not given: the % may be the effect or the level left; in short: as §1
[17] = molecular target: NUAK family SNF1-like kinase 2 (Homo sapiens) (UniProt Q9H093); assay: Inhibition of human SNARK (22 to 333 amino acid residues) assessed as enzyme activity at 10 uM by KINOMEScan assay; design: scale not given: the % may be the effect or the level left; in short: as §3
[18] = molecular target: Phosphatidylinositol 4,5-bisphosphate 3-kinase catalytic subunit gamma isoform (Homo sapiens) (UniProt P48736); assay: Inhibition of human PIK3CG (144 to 1102 amino acid residues) assessed as enzyme activity at 10 uM by KINOMEScan assay; design: scale not given: the % may be the effect or the level left; in short: as §3
[19] = molecular target: Casein kinase II (Homo sapiens) (UniProt P67870+P68400+P19784); assay: Share of MOE computational kinase hits for CK2
[20] = molecular target: Bone morphogenetic protein receptor type-2 (Homo sapiens) (UniProt Q13873); assay: Inhibition of human BMPR2 (179 to 526 amino acid residues) assessed as enzyme activity at 10 uM by KINOMEScan assay; design: scale not given: the % may be the effect or the level left; in short: as §1
[21] = molecular target: Angiopoietin-1 receptor (Homo sapiens) (UniProt Q02763); assay: Inhibition of human TIE2 (804 to 1112 amino acid residues) expressed in bacterial system assessed as enzyme activity at 10 uM by KINOMEScan assay; design: scale not given: the % may be the effect or the level left; in short: as §3
[22] = molecular target: Platelet-derived growth factor receptor alpha (Homo sapiens) (UniProt P16234); assay: Inhibition of human PDGFRA (575 to 1002 amino acid residues) assessed as enzyme activity at 10 uM by KINOMEScan assay; design: scale not given: the % may be the effect or the level left; in short: as §2
[23] = molecular target: Glycogen synthase kinase-3 beta (Homo sapiens) (UniProt P49841); assay: Inhibition of full length human GSK3B assessed as enzyme activity at 10 uM by KINOMEScan assay; design: scale not given: the % may be the effect or the level left; in short: as §1
[24] = molecular target: Atypical kinase COQ8A, mitochondrial (Homo sapiens) (UniProt Q8NI60); assay: Inhibition of full length human ADCK3 expressed in bacterial system assessed as enzyme activity at 10 uM by KINOMEScan assay; design: scale not given: the % may be the effect or the level left; in short: as §2
[25] = molecular target: Serine/threonine-protein kinase PAK 1 (Homo sapiens) (UniProt Q13153); assay: Inhibition of human PAK1 (149 to 545 amino acid residues) expressed in bacterial system assessed as enzyme activity at 10 uM by KINOMEScan assay; design: scale not given: the % may be the effect or the level left; in short: as §1
[26] = molecular target: Mitogen-activated protein kinase kinase kinase 9 (Homo sapiens) (UniProt P80192); assay: Inhibition of human MLK1 (88 to 426 amino acid residues) expressed in bacterial system assessed as enzyme activity at 10 uM by KINOMEScan assay; design: scale not given: the % may be the effect or the level left; in short: as §1

Serine/threonine-protein kinase DCLK1 (Homo sapiens), sequence (O15075 whole entry, the tested form may be a part): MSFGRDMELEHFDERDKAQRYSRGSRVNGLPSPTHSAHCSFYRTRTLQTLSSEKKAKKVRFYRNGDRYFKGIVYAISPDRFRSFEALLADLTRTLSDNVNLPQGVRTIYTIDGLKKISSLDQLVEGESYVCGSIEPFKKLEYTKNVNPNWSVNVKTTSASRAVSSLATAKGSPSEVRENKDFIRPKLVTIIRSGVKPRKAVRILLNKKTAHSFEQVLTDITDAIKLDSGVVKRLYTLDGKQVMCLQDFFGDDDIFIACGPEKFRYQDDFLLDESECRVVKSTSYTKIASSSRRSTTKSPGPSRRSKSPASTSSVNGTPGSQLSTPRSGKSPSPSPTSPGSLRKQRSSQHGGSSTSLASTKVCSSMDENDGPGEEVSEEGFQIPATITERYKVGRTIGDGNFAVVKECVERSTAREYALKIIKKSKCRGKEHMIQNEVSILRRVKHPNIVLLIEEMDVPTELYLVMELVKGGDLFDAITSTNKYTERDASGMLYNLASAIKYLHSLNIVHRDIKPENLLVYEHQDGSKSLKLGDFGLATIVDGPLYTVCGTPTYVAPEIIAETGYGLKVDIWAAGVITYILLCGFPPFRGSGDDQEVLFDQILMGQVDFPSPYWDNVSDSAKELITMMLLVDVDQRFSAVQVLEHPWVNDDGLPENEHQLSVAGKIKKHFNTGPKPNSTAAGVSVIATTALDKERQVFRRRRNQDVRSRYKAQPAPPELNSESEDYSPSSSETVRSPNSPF
Receptor tyrosine-protein kinase erbB-2 (Homo sapiens), sequence (P04626 whole entry, the tested form may be a part): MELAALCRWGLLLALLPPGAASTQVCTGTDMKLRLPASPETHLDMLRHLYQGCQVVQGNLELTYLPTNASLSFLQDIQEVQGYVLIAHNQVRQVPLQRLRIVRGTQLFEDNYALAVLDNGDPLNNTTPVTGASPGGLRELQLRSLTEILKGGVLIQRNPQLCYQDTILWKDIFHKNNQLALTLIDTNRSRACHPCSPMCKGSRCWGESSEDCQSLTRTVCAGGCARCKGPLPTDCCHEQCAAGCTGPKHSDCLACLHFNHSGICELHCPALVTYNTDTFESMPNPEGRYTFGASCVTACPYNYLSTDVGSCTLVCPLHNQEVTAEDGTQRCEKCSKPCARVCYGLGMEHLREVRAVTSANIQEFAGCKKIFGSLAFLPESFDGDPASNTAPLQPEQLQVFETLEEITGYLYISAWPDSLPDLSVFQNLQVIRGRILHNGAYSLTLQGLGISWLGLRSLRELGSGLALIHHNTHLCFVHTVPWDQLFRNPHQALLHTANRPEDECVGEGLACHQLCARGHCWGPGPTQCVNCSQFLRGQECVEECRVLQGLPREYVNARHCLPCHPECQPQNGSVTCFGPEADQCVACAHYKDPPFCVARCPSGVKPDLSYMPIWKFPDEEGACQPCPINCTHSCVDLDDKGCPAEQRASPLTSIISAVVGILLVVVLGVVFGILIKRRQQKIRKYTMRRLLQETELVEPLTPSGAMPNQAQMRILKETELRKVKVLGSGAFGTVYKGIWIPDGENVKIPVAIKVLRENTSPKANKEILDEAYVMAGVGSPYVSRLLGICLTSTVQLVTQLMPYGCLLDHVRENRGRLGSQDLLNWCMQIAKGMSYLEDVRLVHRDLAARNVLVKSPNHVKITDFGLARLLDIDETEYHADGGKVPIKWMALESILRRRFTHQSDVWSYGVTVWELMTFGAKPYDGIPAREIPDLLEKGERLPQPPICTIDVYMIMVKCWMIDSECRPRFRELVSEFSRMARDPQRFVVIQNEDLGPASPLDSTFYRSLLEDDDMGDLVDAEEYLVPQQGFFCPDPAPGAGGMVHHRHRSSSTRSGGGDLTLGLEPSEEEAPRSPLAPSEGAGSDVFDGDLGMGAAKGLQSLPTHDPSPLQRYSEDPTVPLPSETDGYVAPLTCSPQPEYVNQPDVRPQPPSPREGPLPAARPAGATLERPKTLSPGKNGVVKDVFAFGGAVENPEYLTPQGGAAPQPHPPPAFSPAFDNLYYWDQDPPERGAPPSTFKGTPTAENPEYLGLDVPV
Platelet-derived growth factor receptor alpha (Homo sapiens), sequence (P16234 whole entry, the tested form may be a part): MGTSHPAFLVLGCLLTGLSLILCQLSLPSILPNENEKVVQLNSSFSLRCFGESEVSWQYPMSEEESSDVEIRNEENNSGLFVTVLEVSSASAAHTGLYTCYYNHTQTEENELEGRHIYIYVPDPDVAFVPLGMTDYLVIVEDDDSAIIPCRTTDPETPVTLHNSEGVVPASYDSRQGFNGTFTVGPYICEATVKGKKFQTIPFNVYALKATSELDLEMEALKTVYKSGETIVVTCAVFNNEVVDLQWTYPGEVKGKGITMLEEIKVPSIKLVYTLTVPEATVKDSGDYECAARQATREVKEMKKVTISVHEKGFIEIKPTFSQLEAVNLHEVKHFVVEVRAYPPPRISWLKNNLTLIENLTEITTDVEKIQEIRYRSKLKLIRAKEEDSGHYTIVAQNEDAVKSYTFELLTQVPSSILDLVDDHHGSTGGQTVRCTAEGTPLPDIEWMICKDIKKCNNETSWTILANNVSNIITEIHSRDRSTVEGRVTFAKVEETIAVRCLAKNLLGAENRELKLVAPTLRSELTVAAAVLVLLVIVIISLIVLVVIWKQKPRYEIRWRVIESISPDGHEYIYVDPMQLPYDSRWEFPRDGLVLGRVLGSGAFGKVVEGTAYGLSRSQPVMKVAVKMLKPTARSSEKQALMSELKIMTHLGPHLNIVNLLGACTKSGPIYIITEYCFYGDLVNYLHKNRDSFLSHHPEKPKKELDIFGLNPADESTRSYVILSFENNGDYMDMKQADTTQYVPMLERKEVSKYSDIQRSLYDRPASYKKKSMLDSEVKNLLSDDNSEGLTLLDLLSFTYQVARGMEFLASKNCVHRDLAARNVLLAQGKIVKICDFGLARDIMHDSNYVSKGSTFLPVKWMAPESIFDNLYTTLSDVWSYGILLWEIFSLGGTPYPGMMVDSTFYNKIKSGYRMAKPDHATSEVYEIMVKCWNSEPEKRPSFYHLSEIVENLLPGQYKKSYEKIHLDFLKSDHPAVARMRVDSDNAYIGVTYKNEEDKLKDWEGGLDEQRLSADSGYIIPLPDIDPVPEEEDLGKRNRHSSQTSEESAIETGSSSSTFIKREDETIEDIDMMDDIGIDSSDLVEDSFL
Insulin receptor (Homo sapiens), sequence (P06213 28-758 limits assumed): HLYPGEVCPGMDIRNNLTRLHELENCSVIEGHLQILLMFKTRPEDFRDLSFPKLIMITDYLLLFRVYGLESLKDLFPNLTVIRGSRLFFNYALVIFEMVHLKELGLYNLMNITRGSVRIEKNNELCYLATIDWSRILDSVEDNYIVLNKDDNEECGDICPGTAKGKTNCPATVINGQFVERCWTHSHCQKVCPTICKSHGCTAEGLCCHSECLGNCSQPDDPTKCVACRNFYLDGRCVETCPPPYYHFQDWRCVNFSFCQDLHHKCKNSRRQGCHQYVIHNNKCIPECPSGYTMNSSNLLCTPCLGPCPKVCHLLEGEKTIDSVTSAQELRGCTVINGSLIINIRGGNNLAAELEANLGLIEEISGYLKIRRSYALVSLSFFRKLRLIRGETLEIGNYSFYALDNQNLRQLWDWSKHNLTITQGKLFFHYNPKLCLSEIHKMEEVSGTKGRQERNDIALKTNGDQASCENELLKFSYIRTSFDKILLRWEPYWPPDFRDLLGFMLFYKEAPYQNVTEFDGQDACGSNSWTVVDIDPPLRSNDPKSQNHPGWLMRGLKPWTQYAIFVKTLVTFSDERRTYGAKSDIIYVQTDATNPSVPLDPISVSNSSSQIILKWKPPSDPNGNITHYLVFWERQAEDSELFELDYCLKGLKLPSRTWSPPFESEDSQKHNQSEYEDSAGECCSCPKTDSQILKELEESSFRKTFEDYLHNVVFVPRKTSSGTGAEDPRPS
Insulin receptor (Homo sapiens), sequence (P06213 763-1382 limits assumed): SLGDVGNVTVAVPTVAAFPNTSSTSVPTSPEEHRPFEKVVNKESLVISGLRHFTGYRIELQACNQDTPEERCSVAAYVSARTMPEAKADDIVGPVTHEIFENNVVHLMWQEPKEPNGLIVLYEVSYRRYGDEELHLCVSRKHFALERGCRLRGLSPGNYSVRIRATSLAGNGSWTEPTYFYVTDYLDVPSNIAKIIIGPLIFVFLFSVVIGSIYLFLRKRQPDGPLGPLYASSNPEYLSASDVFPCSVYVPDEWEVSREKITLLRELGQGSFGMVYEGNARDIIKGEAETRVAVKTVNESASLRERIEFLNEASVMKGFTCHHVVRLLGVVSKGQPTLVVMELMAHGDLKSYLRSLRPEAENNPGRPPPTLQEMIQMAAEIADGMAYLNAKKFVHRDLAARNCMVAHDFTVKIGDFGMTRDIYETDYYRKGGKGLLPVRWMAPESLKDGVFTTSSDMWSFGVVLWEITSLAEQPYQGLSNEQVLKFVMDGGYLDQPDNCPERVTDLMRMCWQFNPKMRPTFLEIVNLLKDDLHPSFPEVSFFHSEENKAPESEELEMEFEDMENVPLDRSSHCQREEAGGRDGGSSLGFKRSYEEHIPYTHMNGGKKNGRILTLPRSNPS
Cyclin-dependent kinase 16 (Homo sapiens), sequence (Q00536 whole entry, the tested form may be a part): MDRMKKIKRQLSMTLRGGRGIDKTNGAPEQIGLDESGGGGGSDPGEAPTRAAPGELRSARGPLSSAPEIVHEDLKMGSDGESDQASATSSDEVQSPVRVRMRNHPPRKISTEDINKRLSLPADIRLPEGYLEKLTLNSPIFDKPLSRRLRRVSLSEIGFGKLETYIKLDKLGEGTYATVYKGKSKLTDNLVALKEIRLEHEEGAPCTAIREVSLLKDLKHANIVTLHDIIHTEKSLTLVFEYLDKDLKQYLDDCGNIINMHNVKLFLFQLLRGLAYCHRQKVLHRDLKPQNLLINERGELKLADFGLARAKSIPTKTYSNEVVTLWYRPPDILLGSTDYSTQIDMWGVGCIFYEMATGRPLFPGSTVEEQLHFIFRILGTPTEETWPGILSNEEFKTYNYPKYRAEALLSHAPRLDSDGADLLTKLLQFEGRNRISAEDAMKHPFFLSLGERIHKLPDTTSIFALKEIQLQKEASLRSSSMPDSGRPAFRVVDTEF

O=C1C2=C(C(=O)c3c(O)ccc(O)c31)[C@@H](O)[C@@H](O)[C@@H](O)C2
Activity [1]: 97% | Activity [2]: 94% | Activity [3]: 100% | Activity [4]: 96% | Activity [5]: 100% | IC50 [6]: 8.21 µM | Activity [7]: 79% | Activity [8]: 100% | Activity [9]: 100% | Activity [10]: 95% | Activity [11]: 90% | Activity [12]: 93% | Activity [13]: 72% | Activity [14]: 100% | Activity [15]: 92% | Activity [16]: 70% | Activity [17]: 90% | Activity [18]: 68% | % of MOE kinase hits [19]: 43% | Activity [20]: 60% | Activity [21]: 89% | Activity [22]: 100% | Activity [23]: 85% | Activity [24]: 100% | Activity [25]: 93% | Activity [26]: 99%
